# UPR XBP1 act = adaptive UPR (XBP1) activation; CHO-XBP1 luciferase reporter, IRE1-XBP1 UPR activation, luminescence; percent of tunicamycin response, DMSO as zero; 330,000 tested, 0.33% active; AID 463104; activation, % at 20 µM;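 active = versus positive control, 20 µM dose yields 30% or more activation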
#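 Assay system: CHO-XBP1 luciferase reporter cells; Schedule: 6 h treatment, 37 °C; Detection: glow luminescence from Steady-Glo reagent; Benchmarks: high control tunicamycin 10 µg/mL final, low control DMSO vehicle only.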
# UCH37 inh = inhibitors of human deubiquitinating enzyme UCH37; Q9Y5K5; purified proteasome/UCH37, Ub-AMC cleavage fluorescence; inhibition, % (concentration not given with the values); 330,000 tested, 0.33% active;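 active = mean inhibition over replicate wells above about 20%, limit read from the data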
# Target sequence (Q9Y5K5 whole entry, looked up): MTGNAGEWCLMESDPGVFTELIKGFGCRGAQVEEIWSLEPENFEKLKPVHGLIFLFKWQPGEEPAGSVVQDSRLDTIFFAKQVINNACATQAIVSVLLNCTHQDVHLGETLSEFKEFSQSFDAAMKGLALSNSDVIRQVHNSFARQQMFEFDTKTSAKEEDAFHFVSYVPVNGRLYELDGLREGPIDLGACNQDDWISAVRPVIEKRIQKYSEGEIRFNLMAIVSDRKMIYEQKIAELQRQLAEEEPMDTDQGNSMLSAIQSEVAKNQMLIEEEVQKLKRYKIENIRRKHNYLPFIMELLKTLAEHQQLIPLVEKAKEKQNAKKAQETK
#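 Schedule: 30 min plus 25 min, room temperature / Material: human UCH37 within purified proteasomes / Technique: AMC fluorescence intensity at 355/460 nm / Buffer or medium: pH 7.4 Tris-HCl (50 mM) with ovalbumin, ATP-MgCl2, DTT / Controls: wells without proteasome as full block, compound-free enzyme plus substrate as uninhibited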
# CHOP inhibitor = inhibitors of CHOP induction in ER stress response; CHO-K1 CHOP-promoter luciferase, tunicamycin-induced, 15-18 h; inhibition, % at 10 µM; 220,000 tested, 3.8% active;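 active = compounds that reduced the stress-induced luciferase reporter signal by more than about 70% of percent inhibition, limit read from the data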
# CHOP UPR activ = apoptotic UPR (CHOP) activation; CHO-CHOP luciferase reporter, luminescence; percent of tunicamycin response over DMSO baseline; activation, % at 10 µM; 330,000 tested, 0.34% active;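 active = at 10 µM dose, activation of 40% or more, normalized to positive control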
#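 System: CHO-CHOP luciferase reporter cell line | Buffer or medium: F12 medium containing 10% fetal bovine serum | Doses: One dose, 10 µM in 0.5% DMSO | Times: 6 h compound exposure at 37 °C after overnight seeding | Signal: Luciferase luminescence | Read-out: % activation vs tunicamycin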
# CTSL1 counter = blocks F. hepatica cathepsin L1 in PFM18AAP counter-screen. recombinant F. hepatica cathepsin L1, Z-Leu-Arg-MCA fluorescence. inhibition, % at 5.96 µM. 300,000 tested, 0.49% active;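 active = inhibition above the mean of all tested compounds plus 3 SD, set per screening campaign, cut at about 17% in these data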
# UCH37 confirm = reconfirmed inhibitor of human deubiquitinase UCH37 | shares compounds with UCH37 inh | Proteasome-bound UCH37, Ub-AMC cleavage fluorescence | inhibition, % at 20 µM | 480 tested, 27% active;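 active = average inhibition over replicates above about 50%, so the earlier screening hit is confirmed, limit read from the data; inactive = the rest, counted as false positives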;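 also: based on cleavage rate fitted by regression over a 30 min kinetic read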
# A number is an active result; . = inactive; / = not tested or not shown. The sample as a whole holds a higher share of hits than the screen did.
SMILES,UPR XBP1 act,UCH37 inh,CHOP inhibitor,CHOP UPR activ,CTSL1 counter,UCH37 confirm
O=C(NCCO)/C(=C\c1ccc([N+](=O)[O-])o1)NC(=O)c1ccccc1,.,.,.,.,.,/
O=S(=O)(O)c1cc(O)c(N=Nc2ccc(O)cc2O)c2ccccc12,/,30.7,/,/,/,50.8
Cc1cccc(NCC(=O)NN=Cc2cccc(Oc3ccccc3)c2)c1,/,.,/,/,/,/
c1ccc(-c2noc(-c3ccncc3)n2)nc1,.,.,.,.,.,/
COc1ccc(C(=O)NN=C(C)c2cccc(NC(=O)c3ccccc3F)c2)cc1,/,.,/,/,/,/
O=C1c2ccccc2C(=O)c2[nH]c(=O)[nH]c21,.,41.4,/,.,31.4,.
CCCCc1nc2sc3c(SCCN(C)C)ncnc3c2c2c1CCC2,.,.,.,.,.,/
COC(=O)c1ccc2nc(NC(=O)C(C)C)sc2c1,.,.,.,.,.,/
CC(=O)Nc1ccc(SCC(=O)c2cc(C)n(C)c2C)cc1,.,43.1,.,.,.,.
COc1cc(OC)c(OC)cc1/C=C1\Oc2cc(OCC(=O)N3Cc4ccccc4C[C@H]3C(=O)O)ccc2C1=O,.,26.5,/,.,.,.
CC(=NNC(=O)c1nn(C)cc1Br)c1cccc(NC(=O)C(C)(C)C)c1,/,.,/,/,/,/
COc1cc(C=NNC(=O)c2ccncc2)c([N+](=O)[O-])cc1OC,/,.,/,/,/,/
Nc1c2c(=O)[nH]c(O)cc2nn1-c1ccccc1,/,30.6,/,/,/,.
Cc1ccc(-c2n[nH]c(=S)n2N=Cc2sccc2C)cc1,/,.,/,/,/,/
COc1cc(OC)c(OC)cc1C=NNc1ncnc2c1[nH]c1ccccc12,/,.,/,/,/,/
COc1cc(C=Nn2cnnc2-n2nc(C)cc2C)cc([N+](=O)[O-])c1O,/,29.2,/,/,/,.
CCOc1cc(C(c2c(C)[nH][nH]c2=O)c2c(C)[nH][nH]c2=O)ccc1O,.,57.8,.,.,.,.
CC(=O)N(N=C1Sc2ccccc2C1=O)c1ccc(C)cc1C,/,34.8,/,/,/,.
O=[N+]([O-])c1cc(F)c2cccnc2c1O,.,29.1,.,.,.,.
C=C(C)COc1ccc(-c2ncncc2-c2ccc(Br)cc2)c(O)c1,.,.,/,.,.,/
NS(=O)(=O)c1ccc(NC(=O)COC(=O)c2ccc([N+](=O)[O-])s2)cc1,.,68.9,.,.,67.8,.
N#Cc1c(N2CCCC2)nc(N)c2c(N)nc(N3CCCC3)cc12,.,31.2,.,.,110.3,.
COC(=O)COc1ccc(S(=O)(=O)NCCC2=CCCCC2)cc1C,.,54.7,.,.,.,60.4
CC(NC(N)=O)C(=O)Nc1ccc(Cl)c(S(=O)(=O)Nc2ccc(Cl)cc2)c1 (stereo not drawn),.,.,.,.,.,/
CCn1nc(C)c(C=NNC(=O)c2cccc(OC)c2)c1C,/,.,/,/,/,/
SMILES,UPR XBP1 act,UCH37 inh,CHOP inhibitor,CHOP UPR activ,CTSL1 counter,UCH37 confirm
O=c1cc(-c2ccco2)nc(-c2cccs2)o1,.,43.0,.,.,.,.
Cc1ccc(-n2ncc(C#N)c2N=CN2CCCCCC2)cc1,/,.,/,/,/,/
O=C1C(O)=C(O)C(=O)c2ccccc21,.,72.5,/,.,61.2,.
Fc1ccc(NN=C2CCSc3sccc32)c(F)c1,/,.,/,/,/,/
O=C(NN=Cc1cn(-c2ccccc2)nc1-c1ccc(F)cc1)c1ccc(Br)o1,/,.,/,/,/,/
CC1CC(=NNC(N)=S)c2cc(Cl)ccc2S1 (stereo not drawn),/,.,/,/,/,/
CCCNS(=O)(=O)c1ccc(OCC(=O)NCCC2=CCCCC2)cc1,.,36.4,.,.,.,.
O=[N+]([O-])c1cc(/C=N\Nc2ccccn2)ccc1Cl,.,/,/,.,.,/
CCOc1cc(C=NNC(=O)c2cccs2)cc([N+](=O)[O-])c1O,/,29.7,/,/,/,.
N#CCC(=O)NN=Cc1ccc(Cl)cc1,/,.,/,/,/,/
COc1ccc(-c2cn3ccccc3n2)cc1[N+](=O)[O-],.,46.4,.,.,.,.
COc1cc(NC(=S)NC2CC(C)(C)NC(C)(C)C2)c(OC)cc1Cl,.,38.8,.,.,.,.
CC(Cn1ncc(N2CCOCC2)c(Cl)c1=O)=NO,/,.,/,/,/,/
O=[N+]([O-])c1ccccc1C=NN1CCN(Cc2ccccc2)CC1,/,.,/,/,/,/
O=c1c(=Cc2ccc(O)c([N+](=O)[O-])c2)sc2nc3ccccc3n12,/,.,/,/,/,/
COc1ccccc1N(N=C1Sc2ccccc2C1=O)C(C)=O,/,71.3,/,/,/,.

# Screens: PubChem, several laboratories
